Measurements as given in ChEMBL document CHEMBL5705905, “Pharmacological targeting of kinases MST1 and MST2 augments tissue repair and regeneration” (Sci Transl Med, 2016).

Tests used:
[1] = target: T1, Serine/threonine-protein kinase 3 (Homo sapiens, UniProt Q13188); assay: Inhibition of recombinant His-tagged full-length MST2 (unknown origin) expressing in Escherichia coli assessed as MOB1a phosphorylation level incubated for 30 min in the presence of 10 uM ATP by immunoblot analysis
T1 sequence (Q13188 whole entry): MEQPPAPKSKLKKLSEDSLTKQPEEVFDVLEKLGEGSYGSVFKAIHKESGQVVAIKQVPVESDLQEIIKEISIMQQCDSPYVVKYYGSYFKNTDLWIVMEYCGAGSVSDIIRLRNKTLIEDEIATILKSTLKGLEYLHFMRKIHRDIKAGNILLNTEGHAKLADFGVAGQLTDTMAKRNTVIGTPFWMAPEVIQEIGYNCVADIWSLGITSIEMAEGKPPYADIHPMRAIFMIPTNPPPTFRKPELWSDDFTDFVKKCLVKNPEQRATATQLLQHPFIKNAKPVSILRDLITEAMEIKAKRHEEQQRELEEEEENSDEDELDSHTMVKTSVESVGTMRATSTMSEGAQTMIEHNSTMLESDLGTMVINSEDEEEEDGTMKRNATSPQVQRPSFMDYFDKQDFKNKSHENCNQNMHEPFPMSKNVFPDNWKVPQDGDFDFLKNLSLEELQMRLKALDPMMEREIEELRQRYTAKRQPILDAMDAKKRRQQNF

[2] = system: Tyrosine-protein kinase ABL1 (Homo sapiens), P00519 [Y253F]; assay: Inhibition of phosphorylated ABL1 Y253F mutant (unknown origin) assessed as remaining activity at 1 uM by Kinome scan method relative to control
[3] = target: Cyclin-dependent kinase 19 (Homo sapiens) (UniProt Q9BWU1); assay: Inhibition of CDK11 (unknown origin) assessed as remaining activity at 1 uM by Kinome scan method relative to control
Chain of Cyclin-dependent kinase 19 (Homo sapiens) (Q9BWU1 whole entry): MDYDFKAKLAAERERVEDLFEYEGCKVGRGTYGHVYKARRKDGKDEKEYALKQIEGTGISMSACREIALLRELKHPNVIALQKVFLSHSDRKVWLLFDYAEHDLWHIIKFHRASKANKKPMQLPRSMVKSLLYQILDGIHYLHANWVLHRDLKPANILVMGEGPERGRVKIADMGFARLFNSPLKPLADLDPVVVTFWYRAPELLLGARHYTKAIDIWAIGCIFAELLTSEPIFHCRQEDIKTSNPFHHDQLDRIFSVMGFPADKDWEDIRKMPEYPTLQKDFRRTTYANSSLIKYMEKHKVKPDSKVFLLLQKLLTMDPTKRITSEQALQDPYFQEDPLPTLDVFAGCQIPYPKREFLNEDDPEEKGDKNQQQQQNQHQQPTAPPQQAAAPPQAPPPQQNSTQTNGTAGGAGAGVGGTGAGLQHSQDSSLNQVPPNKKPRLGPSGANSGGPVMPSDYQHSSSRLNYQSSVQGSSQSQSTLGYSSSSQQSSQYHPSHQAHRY
Summary of the method: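 KINOMEscan active-site-dependent competition-binding panel of 468 kinases, compound at 1 μM from a DMSO stock. Result reported as ctrl% = (test signal − positive control signal)/(negative control signal − positive control signal) × 100. The negative control is DMSO (100%) and the positive control is a control compound (0%). Lower ctrl% means tighter binding.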

[4] = system: Receptor-type tyrosine-protein kinase FLT3 (Homo sapiens), P36888 [K663Q]; assay: Inhibition of FLT3 K663Q mutant (unknown origin) assessed as remaining activity at 1 uM by Kinome scan method relative to control
[5] = target: Vascular endothelial growth factor receptor 3 (Homo sapiens) (UniProt P35916); assay: Inhibition of FLT4 (unknown origin) assessed as remaining activity at 1 uM by Kinome scan method relative to control
[6] = system: Mast/stem cell growth factor receptor Kit (Homo sapiens), P10721 [V559D,T670I]; assay: Inhibition of KIT V559D/T670I mutant (unknown origin) assessed as remaining activity at 1 uM by Kinome scan method relative to control
[7] = target: LIM domain kinase 2 (Homo sapiens) (UniProt P53671); assay: Inhibition of LIMK2 (unknown origin) assessed as remaining activity at 1 uM by Kinome scan method relative to control
[8] = target: Mitogen-activated protein kinase kinase kinase 1 (Homo sapiens) (UniProt Q13233); assay: Inhibition of MAP3K1 (unknown origin) assessed as remaining activity at 1 uM by Kinome scan method relative to control
[9] = target: MAP kinase-activated protein kinase 2 (Homo sapiens) (UniProt P49137); assay: Inhibition of MAPKAPK2 (unknown origin) assessed as remaining activity at 1 uM by Kinome scan method relative to control
[10] = target: Myosin-IIIb (Homo sapiens) (UniProt Q8WXR4); assay: Inhibition of MYO3B (unknown origin) assessed as remaining activity at 1 uM by Kinome scan method relative to control
Chain of Myosin-IIIb (Homo sapiens) (Q8WXR4 whole entry): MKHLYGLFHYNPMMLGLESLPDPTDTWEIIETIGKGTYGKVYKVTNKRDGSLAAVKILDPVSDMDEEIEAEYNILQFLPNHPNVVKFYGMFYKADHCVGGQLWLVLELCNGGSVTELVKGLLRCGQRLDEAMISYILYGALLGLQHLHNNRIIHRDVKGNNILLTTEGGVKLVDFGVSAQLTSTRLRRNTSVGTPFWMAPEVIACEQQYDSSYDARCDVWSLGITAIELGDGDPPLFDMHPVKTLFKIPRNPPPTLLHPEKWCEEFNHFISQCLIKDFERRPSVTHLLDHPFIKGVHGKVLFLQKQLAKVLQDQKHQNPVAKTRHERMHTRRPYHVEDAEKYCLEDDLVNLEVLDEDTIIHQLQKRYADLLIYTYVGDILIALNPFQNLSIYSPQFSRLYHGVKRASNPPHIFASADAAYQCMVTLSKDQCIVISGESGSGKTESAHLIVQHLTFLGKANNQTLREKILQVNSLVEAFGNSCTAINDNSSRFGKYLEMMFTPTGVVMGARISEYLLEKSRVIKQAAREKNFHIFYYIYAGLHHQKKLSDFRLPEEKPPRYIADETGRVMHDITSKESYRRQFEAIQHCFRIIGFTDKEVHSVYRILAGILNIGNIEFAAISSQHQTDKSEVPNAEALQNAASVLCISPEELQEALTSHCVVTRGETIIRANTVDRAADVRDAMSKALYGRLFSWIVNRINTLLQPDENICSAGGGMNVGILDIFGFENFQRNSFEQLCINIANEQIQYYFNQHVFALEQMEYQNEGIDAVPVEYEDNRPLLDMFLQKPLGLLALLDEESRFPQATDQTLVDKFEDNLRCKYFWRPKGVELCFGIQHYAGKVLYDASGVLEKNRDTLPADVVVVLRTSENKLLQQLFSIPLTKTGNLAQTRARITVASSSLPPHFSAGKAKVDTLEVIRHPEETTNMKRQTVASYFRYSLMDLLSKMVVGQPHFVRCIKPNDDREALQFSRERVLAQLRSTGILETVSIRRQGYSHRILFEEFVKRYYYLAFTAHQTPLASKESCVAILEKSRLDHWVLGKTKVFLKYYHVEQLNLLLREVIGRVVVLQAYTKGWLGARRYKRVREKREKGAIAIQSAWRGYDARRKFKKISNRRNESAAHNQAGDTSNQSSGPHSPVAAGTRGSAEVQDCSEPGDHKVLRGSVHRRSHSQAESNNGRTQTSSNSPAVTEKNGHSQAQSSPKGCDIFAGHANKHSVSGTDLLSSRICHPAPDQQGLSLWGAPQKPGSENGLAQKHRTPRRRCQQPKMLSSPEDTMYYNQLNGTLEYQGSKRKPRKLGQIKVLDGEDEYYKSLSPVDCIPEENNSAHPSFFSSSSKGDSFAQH

[11] = target: Serine/threonine-protein kinase Nek3 (Homo sapiens) (UniProt P51956); assay: Inhibition of NEK3 (unknown origin) assessed as remaining activity at 1 uM by Kinome scan method relative to control
[12] = target: Serine/threonine-protein kinase PAK 3 (Homo sapiens) (UniProt O75914); assay: Inhibition of PAK3 (unknown origin) assessed as remaining activity at 1 uM by Kinome scan method relative to control
Chain of Serine/threonine-protein kinase PAK 3 (Homo sapiens) (O75914 whole entry, looked up, canonical isoform): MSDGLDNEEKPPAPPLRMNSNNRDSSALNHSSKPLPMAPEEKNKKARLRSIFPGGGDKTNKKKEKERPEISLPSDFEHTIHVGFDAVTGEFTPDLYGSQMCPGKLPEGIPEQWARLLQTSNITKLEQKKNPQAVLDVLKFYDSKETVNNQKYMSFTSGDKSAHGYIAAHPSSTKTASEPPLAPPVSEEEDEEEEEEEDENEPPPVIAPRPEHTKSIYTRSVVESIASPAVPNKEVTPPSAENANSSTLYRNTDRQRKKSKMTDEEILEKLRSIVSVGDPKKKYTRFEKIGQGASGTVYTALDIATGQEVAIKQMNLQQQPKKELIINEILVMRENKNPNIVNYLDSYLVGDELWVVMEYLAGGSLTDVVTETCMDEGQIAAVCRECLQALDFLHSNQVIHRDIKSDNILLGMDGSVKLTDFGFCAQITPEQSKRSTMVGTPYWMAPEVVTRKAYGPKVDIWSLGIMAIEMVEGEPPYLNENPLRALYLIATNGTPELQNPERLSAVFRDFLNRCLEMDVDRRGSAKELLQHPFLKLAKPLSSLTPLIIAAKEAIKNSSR

[13] = target: Phosphorylase b kinase gamma catalytic chain, skeletal muscle/heart isoform (Homo sapiens) (UniProt Q16816); assay: Inhibition of PHKG1 (unknown origin) assessed as remaining activity at 1 uM by Kinome scan method relative to control
Chain of Phosphorylase b kinase gamma catalytic chain, skeletal muscle/heart isoform (Homo sapiens) (Q16816 whole entry, looked up, canonical isoform): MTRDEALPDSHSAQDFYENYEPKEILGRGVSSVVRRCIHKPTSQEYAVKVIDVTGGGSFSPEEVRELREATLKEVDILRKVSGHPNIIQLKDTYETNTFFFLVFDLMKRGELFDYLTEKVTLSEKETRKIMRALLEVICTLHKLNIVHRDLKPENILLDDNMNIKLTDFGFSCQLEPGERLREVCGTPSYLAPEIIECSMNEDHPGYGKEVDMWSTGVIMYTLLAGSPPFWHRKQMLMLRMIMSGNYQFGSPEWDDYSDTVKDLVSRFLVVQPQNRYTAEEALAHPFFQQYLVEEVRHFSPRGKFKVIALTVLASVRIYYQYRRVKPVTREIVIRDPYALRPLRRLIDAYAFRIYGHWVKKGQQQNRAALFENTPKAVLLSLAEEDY

[14] = target: Phosphatidylinositol 5-phosphate 4-kinase type-2 gamma (Homo sapiens) (UniProt Q8TBX8); assay: Inhibition of PIP5K2C (unknown origin) assessed as remaining activity at 1 uM by Kinome scan method relative to control
Chain of Phosphatidylinositol 5-phosphate 4-kinase type-2 gamma (Homo sapiens) (Q8TBX8 whole entry): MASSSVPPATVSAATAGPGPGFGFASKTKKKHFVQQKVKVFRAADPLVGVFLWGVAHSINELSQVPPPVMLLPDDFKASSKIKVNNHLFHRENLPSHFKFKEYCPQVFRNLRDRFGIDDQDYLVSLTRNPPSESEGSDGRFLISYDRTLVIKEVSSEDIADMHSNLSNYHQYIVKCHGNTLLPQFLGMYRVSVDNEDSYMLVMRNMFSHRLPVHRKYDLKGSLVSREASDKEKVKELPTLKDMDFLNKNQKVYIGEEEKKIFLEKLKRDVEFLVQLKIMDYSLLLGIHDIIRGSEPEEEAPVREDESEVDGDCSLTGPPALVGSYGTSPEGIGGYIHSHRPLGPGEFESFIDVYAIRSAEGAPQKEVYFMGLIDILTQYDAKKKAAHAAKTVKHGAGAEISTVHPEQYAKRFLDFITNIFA

[15] = target: Serine/threonine-protein kinase PknB (Mycobacterium tuberculosis) (UniProt P9WI81); assay: Inhibition of Mycobacterium tuberculosis PknB assessed as remaining activity at 1 uM by Kinome scan method relative to control
Summary of the method: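 KINOMEscan active-site competition binding assay at 1 μM against 468 kinases. Ctrl% = (test − positive control)/(negative control DMSO − positive control) × 100; lower values mean tighter binding.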

[16] = target: Protein kinase C eta type (Homo sapiens) (UniProt P24723); assay: Inhibition of PRKCH (unknown origin) assessed as remaining activity at 1 uM by Kinome scan method relative to control
[17] = target: Serine/threonine-protein kinase D2 (Homo sapiens) (UniProt Q9BZL6); assay: Inhibition of PRKD2 (unknown origin) assessed as remaining activity at 1 uM by Kinome scan method relative to control
[18] = target: Tyrosine-protein kinase Srms (Homo sapiens) (UniProt Q9H3Y6); assay: Inhibition of SRMS (unknown origin) assessed as remaining activity at 1 uM by Kinome scan method relative to control
[19] = target: Serine/threonine-protein kinase TAO3 (Homo sapiens) (UniProt Q9H2K8); assay: Inhibition of TAOK3 (unknown origin) assessed as remaining activity at 1 uM by Kinome scan method relative to control
[20] = target: Serine/threonine-protein kinase tousled-like 1 (Homo sapiens) (UniProt Q9UKI8); assay: Inhibition of TLK1 (unknown origin) assessed as remaining activity at 1 uM by Kinome scan method relative to control
[21] = target: Serine/threonine-protein kinase 25 (Homo sapiens) (UniProt O00506); assay: Inhibition of YSK1 (unknown origin) assessed as remaining activity at 1 uM by Kinome scan method relative to control
Chain of Serine/threonine-protein kinase 25 (Homo sapiens) (O00506 whole entry, looked up): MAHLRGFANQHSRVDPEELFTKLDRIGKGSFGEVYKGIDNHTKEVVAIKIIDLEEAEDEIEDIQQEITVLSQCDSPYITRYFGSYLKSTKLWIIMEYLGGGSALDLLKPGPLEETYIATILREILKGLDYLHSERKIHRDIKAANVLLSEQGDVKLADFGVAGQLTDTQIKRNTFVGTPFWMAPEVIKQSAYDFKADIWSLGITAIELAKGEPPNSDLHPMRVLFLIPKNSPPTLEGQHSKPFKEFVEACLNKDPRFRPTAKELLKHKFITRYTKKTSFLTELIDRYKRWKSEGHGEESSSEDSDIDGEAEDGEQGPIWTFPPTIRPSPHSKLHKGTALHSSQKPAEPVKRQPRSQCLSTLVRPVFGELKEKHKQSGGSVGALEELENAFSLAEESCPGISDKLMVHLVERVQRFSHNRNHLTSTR

[22] = target: Serine/threonine-protein kinase DCLK1 (Homo sapiens, UniProt O15075); assay: Binding affinity to DCAMKL1 (unknown origin) assessed as dissociation constant
Chain of Serine/threonine-protein kinase DCLK1 (O15075 whole entry): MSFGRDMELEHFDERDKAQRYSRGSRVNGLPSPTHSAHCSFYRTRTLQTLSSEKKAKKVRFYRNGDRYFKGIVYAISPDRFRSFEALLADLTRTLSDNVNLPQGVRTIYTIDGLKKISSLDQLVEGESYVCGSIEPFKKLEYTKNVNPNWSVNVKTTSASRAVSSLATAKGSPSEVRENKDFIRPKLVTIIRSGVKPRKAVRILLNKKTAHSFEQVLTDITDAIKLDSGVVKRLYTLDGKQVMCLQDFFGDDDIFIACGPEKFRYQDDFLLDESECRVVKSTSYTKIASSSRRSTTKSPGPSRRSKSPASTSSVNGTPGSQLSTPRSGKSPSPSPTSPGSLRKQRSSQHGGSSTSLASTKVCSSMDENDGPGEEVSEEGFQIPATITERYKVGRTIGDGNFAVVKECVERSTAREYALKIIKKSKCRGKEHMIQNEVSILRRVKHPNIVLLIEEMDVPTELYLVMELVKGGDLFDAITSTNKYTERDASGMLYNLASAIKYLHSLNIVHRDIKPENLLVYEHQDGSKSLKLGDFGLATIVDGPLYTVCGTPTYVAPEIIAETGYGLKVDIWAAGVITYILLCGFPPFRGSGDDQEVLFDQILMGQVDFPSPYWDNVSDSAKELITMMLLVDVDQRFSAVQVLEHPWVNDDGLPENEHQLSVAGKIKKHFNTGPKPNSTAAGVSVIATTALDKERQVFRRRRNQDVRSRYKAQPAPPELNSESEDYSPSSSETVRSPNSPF

[23] = target: Phosphatidylinositol 4-phosphate 5-kinase type-1 gamma (Homo sapiens, UniProt O60331); assay: Inhibition of PIP5K1C (unknown origin) in presence of ATP by enzymatic assay
Chain of Phosphatidylinositol 4-phosphate 5-kinase type-1 gamma (O60331 whole entry): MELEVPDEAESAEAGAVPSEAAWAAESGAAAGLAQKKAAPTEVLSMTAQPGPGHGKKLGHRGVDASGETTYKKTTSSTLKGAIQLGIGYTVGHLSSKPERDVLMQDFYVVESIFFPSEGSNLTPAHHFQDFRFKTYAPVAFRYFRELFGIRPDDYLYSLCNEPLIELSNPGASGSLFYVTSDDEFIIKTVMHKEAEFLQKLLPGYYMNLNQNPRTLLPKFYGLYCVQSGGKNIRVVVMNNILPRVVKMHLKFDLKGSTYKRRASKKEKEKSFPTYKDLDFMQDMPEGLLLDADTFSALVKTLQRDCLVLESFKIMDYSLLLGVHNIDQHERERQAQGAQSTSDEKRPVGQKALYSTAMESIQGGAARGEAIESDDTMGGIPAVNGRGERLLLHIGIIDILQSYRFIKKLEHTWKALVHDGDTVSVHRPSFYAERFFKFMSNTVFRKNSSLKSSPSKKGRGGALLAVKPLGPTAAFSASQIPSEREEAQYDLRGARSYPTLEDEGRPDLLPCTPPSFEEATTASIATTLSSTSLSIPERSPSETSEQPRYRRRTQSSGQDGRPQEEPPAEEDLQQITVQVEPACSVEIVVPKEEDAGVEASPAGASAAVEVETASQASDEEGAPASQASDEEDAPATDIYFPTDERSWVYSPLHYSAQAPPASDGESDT

HepG2 = assay: Induction of apoptosis in human HepG2 cells assessed as necrosis cells at 3 uM by annexinV staining (Rvb =0.04 %); format: functional
[24] = Cmax in male Sprague-Dawley rat at 10 mg/kg, po measured for 24 hrs by LC-MS/MS analysis; format: ADME, organism-based; conditions: in vivo
Summary of the method: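 Sprague-Dawley rats, single intravenous or oral dose. Parameters (half-life, AUC, bioavailability) reported in a supplementary table.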

CN1C(=O)c2sccc2N(C)c2nc(Nc3ccc(S(N)(=O)=O)cc3)ncc21
IC50 [1]: 34 nM
Activity [2]: 15%
Activity [3]: 95%
Activity [4]: 87%
Activity [5]: 67%
Activity [6]: 88%
Activity [7]: 100%
Activity [8]: 48%
Activity [9]: 91%
Activity [10]: 100%
Activity [11]: 66%
Activity [12]: 100%
Activity [13]: 100%
Activity [14]: 8%
Activity [15]: 89%
Activity [16]: 100%
Activity [17]: 87%
Activity [18]: 100%
Activity [19]: 4.5%
Activity [20]: 100%
Activity [21]: 94%
Kd [22]: 25 nM
IC50 [23]: 436 nM
Activity (HepG2): 0.05%
Cmax [24]: 118 ng/mL
